Hits are enriched below; roughly 4.3% of the tested compounds scored in any of these assays.
SR-BI uptake up = enhances SR-BI lipid uptake from DiI-HDL | CHO ldlA[mSR-BI] cells, DiI-HDL uptake fluorescence, 3 h; 100 = double the neutral-control signal | activation, % at 12.5 µM | 320,000 compounds, 0.096% hits | AID 504775;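 active means mean replicate activation of at least 60% and every replicate at or above 60%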
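Test system: SR-BI-overexpressing, LDLR-lacking CHO cells; Also added: labelled HDL, 10 µg/mL; Measured by: bottom-read cell fluorescence after medium removal, ex 550/em 595 nm; Timing: 3 h uptake period with compound, 37 °C; Buffer or medium: F12, 0.5% BSA, 25 mM HEPES; Doses: single compound concentration, delivered by pin transfer.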
AHR activator = activators of human aryl hydrocarbon receptor; P35869; AHR-responsive luciferase reporter cells, luminescence; activation, % at 5 µM; 320,000 compounds, 2.5% hits; AID 2796; in the data active means activation above about 47%
Target sequence (P35869 whole entry, looked up): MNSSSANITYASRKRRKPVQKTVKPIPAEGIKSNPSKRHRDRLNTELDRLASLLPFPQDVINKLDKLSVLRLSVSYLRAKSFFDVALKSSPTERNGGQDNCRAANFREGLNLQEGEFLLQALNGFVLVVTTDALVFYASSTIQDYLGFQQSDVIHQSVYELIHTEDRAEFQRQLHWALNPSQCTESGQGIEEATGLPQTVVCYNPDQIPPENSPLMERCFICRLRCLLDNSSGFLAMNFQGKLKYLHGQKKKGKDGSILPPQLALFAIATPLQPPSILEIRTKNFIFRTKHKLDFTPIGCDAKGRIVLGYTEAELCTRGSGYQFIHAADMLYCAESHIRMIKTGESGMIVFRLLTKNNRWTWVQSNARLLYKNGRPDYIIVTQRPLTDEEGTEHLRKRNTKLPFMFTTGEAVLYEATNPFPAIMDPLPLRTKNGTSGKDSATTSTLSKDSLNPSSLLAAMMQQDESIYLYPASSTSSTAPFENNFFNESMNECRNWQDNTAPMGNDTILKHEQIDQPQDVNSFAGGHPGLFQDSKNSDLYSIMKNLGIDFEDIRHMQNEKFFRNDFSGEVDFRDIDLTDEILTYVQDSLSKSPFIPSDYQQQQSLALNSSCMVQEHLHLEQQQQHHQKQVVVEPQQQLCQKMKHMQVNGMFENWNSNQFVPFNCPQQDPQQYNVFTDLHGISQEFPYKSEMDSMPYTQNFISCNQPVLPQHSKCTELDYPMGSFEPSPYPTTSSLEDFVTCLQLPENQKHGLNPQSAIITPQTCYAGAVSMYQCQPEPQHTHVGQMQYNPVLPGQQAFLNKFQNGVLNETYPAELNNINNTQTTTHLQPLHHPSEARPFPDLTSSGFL
Lipid droplet = modulators of hepatic lipid droplet formation. AML12 mouse hepatocytes, oleate lipid droplets, BODIPY imaging. inhibition, % at 6.5 µM. 240,000 compounds, 0.4% hits;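 active means lipid droplet intensity inhibited by at least 50%, with more than 500 cells counted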
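Test system: AML12 mouse liver cells; schedule: overnight exposure; technique: high-content imaging of BODIPY-stained droplets and DAPI nuclei; read-out: % inhibition of corrected integrated BODIPY droplet signal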
SR-BI DiI inh = mouse SR-BI HDL lipid transfer inhibition | 320,000 compounds, 0.96% hits | Q61009 | ldlA[mSR-BI] CHO cells, DiI-HDL uptake fluorescence, 3 h | inhibition, % at 12.5 µM;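 active means mean replicate inhibition of at least 70% and a set share of replicates each scoring 70 or more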
SMARCA2 activ = activators of SMARCA2 function; activation, % at 9.1 µM; 370,000 compounds, 1% hits; MG213 cells, MMTV-luciferase reporter, dexamethasone, overnight; in the data active means activation above about 7.8%
CR mimetic SO = caloric restriction mimetics inhibiting age-related superoxide in yeast | AID 2690 | 330,000 compounds, 0.18% hits | S. cerevisiae aged cells, superoxide DHE fluorescence; hits give low values | superoxide response (% of plate mean), % at 10 µM;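 active means superoxide response under a set limit, about three screen SD below normal, cut at about 65% in these data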;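 further: yeast aged for seven days with compound at 30 °C before DHE staining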
SMARCA2 act conf = SMARCA2 activation, confirmation screen | shares compounds with SMARCA2 activ | MG213 cells, MMTV-luciferase with dexamethasone, luminescence, overnight; MG213 cells expressing E1A, Rb sequestered; DMSO wells 0%, reference activator 100% | activation, % at 9.1 µM | 3,500 compounds, 30% hits;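 active means activation above its plate's cutoff, the mean activation of tested wells plus 3 SD, cut at about 7.9% in these data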
VP16 Luc act = activates GAL4-VP16 luciferase, flagging SMARCA2 activator hits; shares compounds with SMARCA2 activ; HEK293 GAL4-VP16 pG5luc reporter, luciferase luminescence; scaled: DMSO wells 0%, SAHA wells 100%; activation, % at 9.1 µM; 3,500 compounds, 41% hits;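 active means activation above the solvent-only control well mean plus 3 SD, averaged across control plates, cut at about 5.2% in these data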
A number is an active result; i = inactive; nt = no result given; ! = not confirmed by another sample.

SMILES | SR-BI uptake up | AHR activator | Lipid droplet | SR-BI DiI inh | SMARCA2 activ | CR mimetic SO | SMARCA2 act conf | VP16 Luc act
Clc1ccc(OCCSc2ncccn2)cc1 | i | i | i | i | 8.0 | i | i | 5.5
CC1CN(C(=O)CCC(=O)NC(C)c2ccccc2)c2cc(Cl)ccc2O1 (stereo unspecified) | i | i | i | i | 8.3 | i | i | i
COc1cc2c(cc1NC(=S)NC(=O)/C=C/c1ccco1)oc1ccccc12 | i | i | i | i | i | i | nt | nt
C[C@@H]1CN([C@H](C)CO)C(=O)CCCn2nncc2CO[C@@H]1CN(C)C(=O)Nc1ccccc1 | nt | nt | nt | nt | i | nt | nt | nt
CCn1c(CSc2nccn2C)nc2cc(C(=O)O)ccc21 | i | i | nt | i | nt | i | nt | nt
O=C(Nc1cc2c(oc1=O)CCCC2=O)c1ccc(Cl)cc1 | i | i | nt | i | 9.4 | i | i | i
O=C1c2cccc3cccc(c23)C(=O)N1CCN1CCN(CC(O)COCc2ccc(Cl)cc2)CC1 (stereo unspecified) | i | i | i | i | 8.7 | i | 8.5 | 5.4
O=C1NC(c2ccccc2Cl)=N/C1=C/c1ccco1 | i | i | i | i | 18.4 | i | 9.7 | 8.1
COC(=O)C1CN(C2CCCC2)CCS(=O)(=O)N1Cc1ccc(F)cc1 (stereo unspecified) | nt | nt | nt | nt | i | nt | nt | nt
CCC/C(=N\NC(=O)C1CC1)c1ccccc1 | nt | i | nt | nt | 8.1 | i | i | i
COC(=O)C1CN(C2CC2)CCS(=O)(=O)N1Cc1cn(Cc2ccc(F)cc2)nn1 (stereo unspecified) | nt | nt | nt | nt | i | nt | nt | nt
C=CCN1C(C(=O)OC)CN(Cc2cn(Cc3ccc(F)cc3)nn2)CCS1(=O)=O (stereo unspecified) | nt | nt | nt | nt | i | nt | nt | nt
COc1cccc(C(=O)COC(=O)c2cccs2)c1 | i | i | i | i | 9.1 | i | 12.0 | i
CC(=O)CC1OC(=O)C(Br)=C1NCc1ccccc1 (stereo unspecified) | i | i | nt | i | 12.8 | i | i | i
C[C@H]1COc2cc(Br)ccc2S(=O)(=O)N1Cc1cn(Cc2ccc(Br)cc2)nn1 | nt | nt | nt | nt | i | nt | nt | nt
Clc1cccc(Cc2c(-c3ccco3)nc3c4ccccc4ccn23)c1 | nt | nt | nt | nt | 24 | nt | 12 | 10
COc1ccc(S(=O)(=O)N2CCOCC2)cc1NC(=O)CCNC(=O)c1ccc(Cl)cc1 | i | nt | nt | i | 8.1 | nt | i | i
Cc1nc(NCCC(C)C)c2nnn(Cc3ccccc3)c2n1 | i | i | i | i | i | i | nt | nt
COc1ccc(OCc2cccc(C(=O)Nc3ccc(CN4CCCCC4)cc3)c2)cc1 | i | i | i | i | 9.9 | i | 9.4 | 14
COc1ccc(N2C[C@@]3(O)CC[C@@H](O)[C@@H](OC)[C@@H]3[C@@]2(C)[C@H](O)CC=C(C)C)cc1 | nt | nt | nt | nt | i | nt | nt | nt
C[C@@H]1ON(C)[C@H]2C[C@H]3c4cc(-c5ccc6c(c5)OCO6)ccc4CCN3C[C@@H]12 | nt | nt | nt | nt | i | nt | nt | nt
O=C(CSc1ccccc1F)Nc1ccc2c(c1)OCO2 | i | i | nt | i | 11 | i | i | 5.7
CCN1CCN(c2cc(C)c3cc(NC(=O)c4cc(OC)cc(OC)c4)ccc3n2)CC1 | nt | i | i | nt | 9.9 | i | 14 | 5.5
Cc1csc(NC(=O)c2ccc(C(=O)Nc3nc(C)cs3)cc2)n1 | nt | i | i | nt | nt | i | nt | nt
COc1ccc(Cc2nnc(NC(=O)c3ccccc3[N+](=O)[O-])s2)cc1 | i | i | i | i | 8.4 | i | i | i
SMILES | SR-BI uptake up | AHR activator | Lipid droplet | SR-BI DiI inh | SMARCA2 activ | CR mimetic SO | SMARCA2 act conf | VP16 Luc act
CCC(C)Nc1nc(C)nc2c1nnn2Cc1ccccc1 (stereo unspecified) | nt | nt | nt | nt | 8.0 | nt | i | i
O=c1cc(-c2ccccc2F)oc2ccccc12 | i | i | i | i | 13 | i | i | 7.7
C(=C\c1ccco1)/c1ccc2ccccc2n1 | nt | i | i | nt | i | i | nt | nt
Cc1ccc(NC(=O)NNC(=O)CSC2CCc3ccccc32)c(C)c1 (stereo unspecified) | nt | nt | nt | nt | i | nt | nt | nt
NC(=O)c1ccc(NCCc2cccs2)cc1 | nt | nt | nt | nt | i | nt | nt | nt
O=C(Nc1ccccc1Cl)OC1CC2CC1[C@H]1CCCCN1[C@H]2Cc1ccccc1 (stereo partly specified) | nt | nt | nt | nt | i | nt | nt | nt
COc1cc(Nc2c3ccccc3nc3ccccc23)cc(OC)c1OC | i | i | i | i | 8.2 | i | 31 | i
O=C1c2ccccc2C(=O)c2c1ccc(C(=O)N1CCCCC1)c2NCCO | i | i | nt | i | i | i | nt | nt
COc1ccc(C[C@H](C)NC[C@@H](O)c2ccc(O)c(NC=O)c2)cc1 | i | i | nt | i | 14 | i | 12 | 15
Cc1nc(N(C)C)c2sc(=S)n(Cc3ccccc3)c2n1 | i | i | i | i | 8.8 | i | i | i
CCN(CC)CCN(C(=O)CCS(=O)(=O)c1ccccc1)c1nc2cc(OC)c(OC)cc2s1 | i | i | i | i | 8.7 | i | i | i
Cc1ccccc1S(=O)(=O)N1CCCc2nc(C)c(C)cc21 | nt | nt | nt | nt | i | nt | nt | nt
C=CCN(CC=C)C[C@@H]1CSCCS(=O)(=O)N1 | nt | nt | nt | nt | i | nt | nt | nt
CN1CCN(Cc2nc3ccccc3c(=O)n2Cc2nc(-c3ccc4ccccc4c3)cs2)CC1 | i | i | i | i | 8.2! | i | 21 | i
Cc1sc2nc(SCC(=O)c3ccc(O)c(O)c3)n(C)c(=O)c2c1C | nt | nt | nt | nt | i | nt | nt | nt
COc1ccccc1C(=O)NCCC(=O)NC1CCC(C)CC1 (stereo unspecified) | i | i | nt | i | 10 | i | i | i
CCCc1nc2c(C)cc(Br)cn2c1Cc1ccccc1OC | nt | nt | nt | nt | i | nt | nt | nt
CN(C)c1nc(=NCc2ccco2)ss1 | i | i | i | i | nt | i | nt | nt
O=C(CSc1nnc(-c2cccnc2)n1Cc1ccco1)Nc1ccc(Cl)c(Cl)c1 | nt | nt | nt | nt | i | nt | nt | nt
O=C(COc1ccccc1Br)NCc1ccco1 | i | i | i | i | 13 | i | i | i
CCCCc1c(-c2ccccc2OC)ncn1Cc1cc(F)ccc1F | nt | nt | nt | nt | i | nt | nt | nt
Cc1ccc2c(c1)/C(=C/c1ccccc1)C(=O)N2 | i | i | i | i | i | i | nt | nt
COC(=O)c1cccc(NC(=O)/C=C/c2ccc([N+](=O)[O-])cc2)c1 | i | i | i | i | i | i | nt | nt
COc1ccc(C2C(C(=O)N3CCN(c4ccccn4)CC3)CCC(=O)N2c2cc(OC)c(OC)c(OC)c2)cc1 (stereo unspecified) | nt | i | i | nt | 8.0 | i | i | i
O=[N+]([O-])c1ccc(N/N=C/c2sc(N3CCOCC3)nc2-c2ccccc2)c(S(=O)(=O)Nc2ccccc2Cl)c1 | i | nt | i | i | i | nt | nt | nt

High-throughput results deposited in PubChem by several laboratories.
